Results from ChEMBL document CHEMBL2040841, “Design, synthesis and evaluation of triazole functionalized ring-fused 2-pyridones as antibacterial agents” (Eur J Med Chem, 2012).
Calls of active or inactive are those of the source. No cut-off for these calls is given here.

Tests used:
Escherichia coli [1] = test: Inhibition of type 1 pili formation in uropathogenic Escherichia coli isolate UTI89 assessed as inhibition of biofilm formation after 24 hrs by crystal violet staining method; assay type: functional, organism-based; details: isolate UTI89, 24 h
How it was run: (§1)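 UTI89 grown overnight in LB at 37 °C, then diluted 1:1000 in LB under type-1 pili inducing conditions. Compounds were added at a constant DMSO level, and the plates were incubated 24 h in humid boxes at 26 °C. Wells were washed with water, air dried and stained with 1% crystal violet, and absorbance was read at 600 nm. Growth was monitored in separate plates. Triplicates were compared with DMSO-treated controls.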

Escherichia coli [2] = test: Antibacterial activity against uropathogenic Escherichia coli isolate UTI89 assessed as inhibition of biofilm formation at 200 uM after 24 hrs by crystal violet staining method; assay type: functional, organism-based; how it was run: as §1

In the case of O=C(O)c1c(-c2cn(Cc3ccccc3)nn2)sc2c(-c3cccc(C(F)(F)F)c3)c(Cc3cccc4ccccc34)cc(=O)n12, the EC50 (Escherichia coli [1]) is reported as 50 µM.

For O=C(O)[C@@H]1CSc2c(-c3cn(Cc4ccccc4)nn3)c(Cc3cccc4ccccc34)c(Br)c(=O)n21, the EC50 (Escherichia coli [1]) was 100 µM.

Cn1cc(-c2sc3c(-c4cccc(C(F)(F)F)c4)c(Cc4cccc5ccccc45)cc(=O)n3c2C(=O)O)nn1 showed an EC50 (Escherichia coli [1]) of 9 µM.

O=C(O)c1c(-c2c[nH]nn2)sc2c(-c3cccc(C(F)(F)F)c3)c(Cc3cccc4ccccc34)cc(=O)n12 was tested, and the inhibition (Escherichia coli [2]) was “inactive” and the EC50 (Escherichia coli [1]) was over 200 µM.

Cn1cc(-c2sc3c(C4CC4)c(Cc4cccc5ccccc45)cc(=O)n3c2C(=O)O)nn1 was tested, and the inhibition (Escherichia coli [2]) was “inactive” and the EC50 (Escherichia coli [1]) was 150 µM.

O=C(O)[C@@H]1CSc2c(-c3c[nH]nn3)c(Cc3cccc4ccccc34)cc(=O)n21 was tested, and the inhibition (Escherichia coli [2]) was “inactive” and the EC50 (Escherichia coli [1]) was over 200 µM.

O=C(O)[C@@H]1CSc2c(-c3cn(Cc4ccccc4)nn3)c(Cc3cccc4ccccc34)cc(=O)n21 was tested, and the EC50 (Escherichia coli [1]) was 100 µM.

O=C(O)[C@@H]1CSc2c(-c3cn([C@H](CO)Cc4ccccc4)nn3)c(Cc3cccc4ccccc34)c(Br)c(=O)n21 gave an EC50 (Escherichia coli [1]) of 150 µM.

In the case of CCn1cc(-c2c(Cc3cccc4ccccc34)cc(=O)n3c2SC[C@H]3C(=O)O)nn1, the inhibition (Escherichia coli [2]) is reported as “inactive” and the EC50 (Escherichia coli [1]) is reported as over 200 µM.

For CCn1cc(-c2c(Cc3cccc4ccccc34)c(Br)c(=O)n3c2SC[C@H]3C(=O)O)nn1, the inhibition (Escherichia coli [2]) was “inactive” and the EC50 (Escherichia coli [1]) was over 200 µM.

Nc1ccc(Cn2cc(-c3c(Cc4cccc5ccccc45)cc(=O)n4c3SC[C@H]4C(=O)O)nn2)cc1 was tested, and the inhibition (Escherichia coli [2]) was “inactive” and the EC50 (Escherichia coli [1]) was over 200 µM.

Molecule O=C(O)c1c(-c2c[nH]nn2)sc2c(C3CC3)c(Cc3cccc4ccccc34)cc(=O)n12 has an EC50 (Escherichia coli [1]) of 75 µM.

Cc1ccc(Cn2cc(-c3c(Cc4cccc5ccccc45)c(Br)c(=O)n4c3SC[C@H]4C(=O)O)nn2)cc1 was tested, and the inhibition (Escherichia coli [2]) was “inactive” and the EC50 (Escherichia coli [1]) was 200 µM.

Molecule Cc1ccc(Cn2cc(-c3c(Cc4cccc5ccccc45)cc(=O)n4c3SC[C@H]4C(=O)O)nn2)cc1 has an EC50 (Escherichia coli [1]) of 75 µM.

In the case of O=C(O)[C@@H]1CSc2c(-c3cn(CC4CC4)nn3)c(Cc3cccc4ccccc34)cc(=O)n21, the inhibition (Escherichia coli [2]) is reported as “inactive” and the EC50 (Escherichia coli [1]) is reported as over 200 µM.

Work on O=C(O)[C@@H]1CSc2c(-c3cn(Cc4ccc([N+](=O)[O-])cc4)nn3)c(Cc3cccc4ccccc34)c(Br)c(=O)n21 yielded an EC50 (Escherichia coli [1]) of 35 µM.

With O=C(O)[C@@H]1CSc2c(-c3c[nH]nn3)c(Cc3cccc4ccccc34)c(Br)c(=O)n21 the inhibition (Escherichia coli [2]) was “inactive” and the EC50 (Escherichia coli [1]) was over 200 µM.

For O=C(O)[C@@H]1CSc2c(-c3cn([C@@H]4OC[C@@H](O)[C@H](O)[C@H]4O)nn3)c(Cc3cccc4ccccc34)cc(=O)n21, the inhibition (Escherichia coli [2]) was “inactive” and the EC50 (Escherichia coli [1]) was over 200 µM.

O=C(O)[C@@H]1CSc2c(-c3cn([C@H](CO)Cc4ccccc4)nn3)c(Cc3cccc4ccccc34)cc(=O)n21 was tested, and the inhibition (Escherichia coli [2]) was “inactive” and the EC50 (Escherichia coli [1]) was over 200 µM.

In the case of Cn1cc(-c2c(Cc3cccc4ccccc34)c(Br)c(=O)n3c2SC[C@H]3C(=O)O)nn1, the inhibition (Escherichia coli [2]) is reported as “inactive” and the EC50 (Escherichia coli [1]) is reported as over 200 µM.

In the case of Cn1cc(-c2c(Cc3cccc4ccccc34)cc(=O)n3c2SC[C@H]3C(=O)O)nn1, the inhibition (Escherichia coli [2]) is reported as “inactive” and the EC50 (Escherichia coli [1]) is reported as over 200 µM.

In the case of O=C(O)[C@@H]1CSc2c(-c3cn(CC4CC4)nn3)c(Cc3cccc4ccccc34)c(Br)c(=O)n21, the inhibition (Escherichia coli [2]) is reported as “inactive” and the EC50 (Escherichia coli [1]) is reported as over 200 µM.

In the case of O=C(O)[C@@H]1CSc2c(-c3cn([C@@H]4OC[C@@H](O)[C@H](O)[C@H]4O)nn3)c(Cc3cccc4ccccc34)c(Br)c(=O)n21, the inhibition (Escherichia coli [2]) is reported as “inactive” and the EC50 (Escherichia coli [1]) is reported as over 200 µM.

For O=C(O)c1c(-c2cn(Cc3ccccc3)nn2)sc2c(C3CC3)c(Cc3cccc4ccccc34)cc(=O)n12, the inhibition (Escherichia coli [2]) was “inactive” and the EC50 (Escherichia coli [1]) was over 200 µM.
